# Compound activity deposited in PubChem by The Scripps Research Institute Molecular Screening Center.
# STAT1 act: STAT1 signaling activators, primary screen, cell-based, HTS, luciferase reporter. NIH 3T3 STAT1-luciferase reporter, IFN-gamma, luminescence; 100% = IFN-gamma alone, no compound. activation (% of control), % at 5.5 µM. 200,000 compounds, 2.6% hits. AID 932, 2007;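 active = activation above the screen-wide mean activation plus 3 SD, cut at about 130% in these data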;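 note: raw ratio to IFN-gamma control signal so 100% means no change and 0% no light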
# STAT3 act: IL-6 driven STAT3 reporter potentiators, primary screen, U3A cells, luciferase, luminescence, MLSCN library. activation (% of control), % at 5.6 µM. IL-6 STAT3-luciferase reporter; 100% = signal with IL-6 EC80 alone. 190,000 compounds, 0.91% hits;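 active = activation above the screen-wide mean of compound activation plus 3 SD, cut at about 130% in these data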;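 note: 0% = background luminescence of wells with medium and substrate only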
#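 Detection: reporter luminescence signal / Assay system: STAT1-lacking human U3A cells, STAT3 luciferase reporter / Incubation: compound pre-incubation 1 h before IL-6, then 6 h stimulation at 37 °C / Control set: IL-6-only high control / Read-out: % activation relative to IL-6 control / Probe or stimulus: Interleukin-6, 33 ng/mL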
# STAT1 inh: STAT1 signaling inhibitors, primary screen, cell-based, HTS, luciferase reporter | NIH 3T3 STAT1-luciferase reporter, IFN-gamma, luminescence | 200,000 compounds, 0.35% hits | inhibition, % at 5.5 µM;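 active = inhibition above a set limit, the mean inhibition across all tested compounds plus 3 SD, cut at about 34% in these data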;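 note: 0% = IFN-gamma with DMSO and 100% = IFN-gamma with 300 µM nifuroxazide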
# STAT3 inh-1: IL-6 driven STAT3 reporter inhibitors, primary screen, U3A cells, luciferase, luminescence, MLSCN library; 190,000 compounds, 0.89% hits; inhibition, % at 5.5 µM; IL-6 STAT3-luciferase reporter; host cell line lacks STAT1;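 active = inhibition above the mean inhibition across all screened compounds plus 3 SD, cut at about 44% in these data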;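 note: 0% = DMSO only wells and 100% = 100 µM nifuroxazide control wells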
# STAT3 inh-2: STAT3 reporter inhibitors, retest of hits, confirmation, U3A cells, luciferase, luminescence; shares compounds with STAT3 inh-1; IL-6 STAT3 luciferase reporter; cell line lacks STAT1; inhibition, % at 5.7 µM; 1,200 compounds, 45% hits;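 active = inhibition above the hit cutoff computed for the primary STAT3 screen, cut at about 44% in these data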;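 note: 0% = IL-6 plus DMSO and 100% = IL-6 plus nifuroxazide control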
# NFkB inh STAT3ct: NF-kB reporter inhibitors in human cells, confirmation, counter-screen for STAT3 inhibitor project, cell-based, HEK293T, luciferase, TNF-alpha stimulus | shares compounds with STAT3 inh-1 | TNF-alpha induced | 1,200 compounds, 36% hits | inhibition, % at 5.7 µM;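 active = inhibition above the mean of solvent-only control wells plus 3 SD, cutoff set per campaign, cut at about 13% in these data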;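 note: 0% = TNF-alpha with DMSO and 100% = TNF-alpha with MG high control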
# STAT1 inh 2: STAT1 reporter inhibitors, IFN-gamma induced, confirmation, counter-screen for STAT3 inhibitor project, cell-based, NIH 3T3, luciferase luminescence; 1,200 compounds, 27% hits; shares compounds with STAT3 inh-1; NIH 3T3 STAT1-luciferase reporter; inhibition, % at 5.7 µM; AID 1317, 2008;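 active = inhibition above the mean plus 3 SD of solvent-only control wells, limit set per screening run, cut at about 16% in these data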;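 note: 0% = DMSO with IFN-gamma and 100% = nifuroxazide control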
# An asterisk follows results filed as active; · = no result given. This is a sample that favours compounds with a hit; in the whole collection about 4.3% have one here.
SMILES,STAT1 act,STAT3 act,STAT1 inh,STAT3 inh-1,STAT3 inh-2,NFkB inh STAT3ct,STAT1 inh 2
Cc1nc2ccccc2cc1OCc1ccccc1,82.9,48.6,19.0,69.4*,50.2*,8.0,3.3
O=C(CCl)N(c1ccccc1)c1c[nH]c2ccccc12,69.2,63.8,33.7,44.8*,30.9,18.7*,27.8*
O=C(Nc1cccc(Cl)c1)Nc1ccnc(-c2cccnc2)n1,101.9,57.5,-2.5,54.9*,64.6*,-4.4,10.8
CC1=NN(c2ccccc2)C(=O)/C1=C/c1cccs1,97.8,125.4,2.5,-24.9,·,·,·
COC(=O)c1sccc1OCc1cccc(OC)c1,102.5,90.5,-3.0,15.3,·,·,·
COc1cccc(COc2cc3ccccc3nc2C)c1,86.3,38.8,15.3,80.4*,76.2*,20.6*,7.5
COc1ccc2c(c1)oc(=O)c1c3ccccc3[nH]c21,128.0,53.0,-31.9,59.9*,62.2*,-10.1,-53.1
Cc1noc(C)c1CSCC(=O)N1CCN(c2ccc(F)cc2)CC1,75.2,67.0,27.2,45.8*,30.8,2.6,4.3
O=C(Nc1ccc(Cl)c(Cl)c1)Nc1cc(C(=O)NC2CC2)ccc1Cl,96.2,102.2,4.2,-1.8,·,·,·
CC(=O)c1ccc(N2CCN(C(=S)Nc3ccc(Oc4ccccc4)cc3)CC2)cc1,82.8,35.5,18.1,77.5*,60.9*,20.2*,11.6
Cc1nc(NCCc2ccc(S(N)(=O)=O)cc2)c2c(C)c(C)sc2n1,80.7,56.8,21.0,54.5*,47.9*,12.4,30.0*
CN(C)S(=O)(=O)c1cccc(C(=O)N(Cc2ccc(F)cc2)Cc2ccco2)c1,96.9,100.8,8.2,2.8,·,·,·
COc1ccc(Cl)cc1NC(=O)C1CCCO1 (stereo unspecified),99.5,97.2,0.5,7.2,·,·,·
CCN=C1SC(CC(N)=O)C(=O)N1CC (stereo unspecified),108.9,113.1,-11.4,-12.9,·,·,·
Cc1ccc2ncccc2c1NS(=O)(=O)c1ccccc1,96.0,101.1,4.3,1.5,·,·,·
COC(=O)CNC(=O)Cn1nc(C)c([N+](=O)[O-])c1C,105.2,100.3,-6.4,2.0,·,·,·
O=C(Nc1cccc2ccccc12)N1CC=C(c2ccccc2)CC1,95.9,103.5,4.4,2.9,·,·,·
NS(=O)(=O)c1ccc(CNC(=O)c2csc3c2CCCC3)cc1,101.3,97.8,-3.6,8.8,·,·,·
CC(=O)c1ccc(NC(=O)Oc2ccccc2)cc1,96.2,105.9,-0.2,-7.0,·,·,·
Cn1c(Sc2ccccc2Cl)c(C=O)c2ccccc21,99.7,92.8,0.3,19.4,·,·,·
Cc1ccc(C)n1-c1ccc(-c2ccnc(N)n2)cc1,108.3,65.9,-9.3,44.8*,2.6,-3.8,-28.4
O=C(Nc1c2c(nc3c1CCC3)CCCC2)c1ccccn1,90.0,92.3,11.4,12.6,·,·,·
CCOC(=O)CNC(=O)CSc1ncnc2c1cnn2-c1ccccc1,96.9,95.1,3.4,10.2,·,·,·
O=C(Nc1ccc(S(=O)(=O)N2CCN(Cc3ccccc3)CC2)cc1)c1cnccn1,80.8,35.6,21.1,82.0*,74.6*,25.1*,22.6*
CCOC(=O)c1sc2nc(CC(=O)OC)nc(NCc3ccc(Cl)cc3)c2c1C,94.8,65.7,5.6,44.2*,49.8*,11.7,14.3
SMILES,STAT1 act,STAT3 act,STAT1 inh,STAT3 inh-1,STAT3 inh-2,NFkB inh STAT3ct,STAT1 inh 2
CCOC(=O)Cc1csc(N/N=C/c2ccc(C(F)(F)F)cc2)n1,77.0,56.9,25.5,60.0*,22.3,13.3*,-46.6
O=C(CN1CCCC1)Nc1nnc(-c2cccs2)s1,109.9,99.7,-11.2,4.2,·,·,·
CC[n+]1c(/C=C2\Sc3ccccc3N2C)ccc2cccc(C)c21,91.0,32.8,9.4,84.5*,80.2*,31.1*,8.3
Cc1ccc(CN2CCN(Cc3cn[nH]c3-c3cccc(F)c3)CC2CCO)o1 (stereo unspecified),106.5,111.1,-8.9,-8.2,·,·,·
Cc1ccn2cc(-c3cccc([N+](=O)[O-])c3)nc2c1,78.0,51.7,22.9,58.9*,29.6,-2.4,-75.8
COC(=O)/C(C#N)=C/c1ccc(OC(=O)c2ccccn2)cc1,112.6,102.9,-13.3,-5.2,·,·,·
O=[N+]([O-])c1cc(-c2n[nH]c(-c3ccccc3)n2)cc([N+](=O)[O-])c1,105.4,103.7,-5.9,-3.6,·,·,·
COC(=O)C1=C(C)OC(N)=C(C#N)C1c1cc2cc(C)ccc2nc1Cl (stereo unspecified),94.1,96.5,4.8,8.4,·,·,·
O=C(Nc1ccc(Cc2ccncc2)cc1)c1ccc(S(=O)(=O)N2CCOCC2)cc1,87.5,45.0,13.7,70.4*,56.7*,11.8,12.3
CCOC(=O)N1CCC(Nc2ncnc3c2cnn3-c2ccc(C)cc2C)CC1,85.7,50.7,15.9,64.1*,48.9*,14.1*,14.4
COc1ccc2c(c1)oc(=O)c1ccccc12,117.7,91.9,-20.5,11.3,·,·,·
Cc1csc2ncnc(NCCc3ccccn3)c12,67.0,40.2,34.5*,72.1*,74.7*,24.6*,23.6*
O=C(CC(c1ccccc1)c1ccccc1O)NCc1ccccc1Cl (stereo unspecified),95.8,106.9,4.7,-11.0,·,·,·
Cc1ccc(C(=O)N2CCc3ccccc32)cc1,115.0,130.8,-19.6,-32.6,·,·,·
CCNC(=O)COC(=O)/C=C/c1ccccc1[N+](=O)[O-],85.2,92.4,16.0,6.3,·,·,·
Cc1cc(/C=N/NC(N)=S)c(C)n1-c1ccc(Cl)c(Cl)c1,114.3,97.3,-16.0,1.1,·,·,·
CC(C)C(=O)NCCSc1c[nH]c2ccccc12,101.5,121.1,-1.7,-15.3,·,·,·
CC1=NN(c2ccccc2)C(=O)C1N=Nc1ccc(N)cc1 (stereo unspecified),98.2,97.3,2.0,7.5,·,·,·
CCOC(=O)N1CCN(C(=O)CSCC(=O)Nc2nc(-c3ccc(-c4ccccc4)cc3)cs2)CC1,100.1,43.8,-0.2,72.4*,72.8*,15.4*,-8.1
Cc1ccc(N=c2c([N+](=O)[O-])nn(-c3ccc4c(c3)OCCO4)n2O)c(Cl)c1,70.8,62.0,30.4,48.8*,-14.8,0.0,-60.7
O=C(Nc1ccccc1)c1c(F)cccc1F,101.2,88.0,-1.3,18.4,·,·,·
